Test results: ChEMBL document CHEMBL1129431, “Derivatives of (R)- and (S)-5-fluoro-8-hydroxy-2-(dipropylamino)tetralin: synthesis and interactions with 5-HT1A receptors” (J Med Chem, 1996)
Where “and” joins values, the source holds several entries; their conditions need not be identical. Identical values can stand only once.

Key:
[1] = target: T1, 5-hydroxytryptamine receptor 1A (Rattus norvegicus) (UniProt P19327); experiment: Effect against 5-hydroxytryptamine 1A receptor mediated inhibition of VIP-stimulated cAMP production at 0.1 uM dose; format: functional; conditions: values are per cent of control
T1 sequence (whole entry): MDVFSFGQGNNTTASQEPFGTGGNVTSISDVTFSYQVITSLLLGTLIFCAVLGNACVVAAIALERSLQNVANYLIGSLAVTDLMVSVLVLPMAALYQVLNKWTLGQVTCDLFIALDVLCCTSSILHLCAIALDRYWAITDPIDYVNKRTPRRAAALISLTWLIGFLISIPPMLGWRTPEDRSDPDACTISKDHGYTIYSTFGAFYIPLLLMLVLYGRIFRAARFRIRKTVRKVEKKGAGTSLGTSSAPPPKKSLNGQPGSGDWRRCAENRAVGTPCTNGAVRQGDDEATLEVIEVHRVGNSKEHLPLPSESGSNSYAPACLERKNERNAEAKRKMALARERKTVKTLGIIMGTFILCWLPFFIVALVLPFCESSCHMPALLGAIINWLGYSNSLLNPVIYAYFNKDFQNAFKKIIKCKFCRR
Summary of the method: (§1)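 GH4ZD10 cells expressing rat 5-HT1A receptors were detached with EBSS plus 1 mM EDTA and resuspended to ~1×10^7 cells/mL in Ham's F10 with 0.01% ascorbic acid and 0.1 mM IBMX. After 1 h preincubation at 37 °C they were diluted to 0.8-1.5×10^6 cells/mL, then incubated 20 min at 37 °C with VIP (39 nM final) plus compound, alone or with 5-HT, in duplicate. The reaction was stopped by boiling. cAMP was measured in triplicate by protein-binding assay and expressed as % of the VIP-stimulated response.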

[2] = target: T1, 5-hydroxytryptamine receptor 1A (Rattus norvegicus); experiment: Effect on 5-hydroxytryptamine 1A receptor mediated inhibition of VIP-stimulated cAMP production at dose of 0.1 uM + 1 uM 5-HT.; format: functional; conditions: values are per cent of control; summary of the method: as §1
[3] = target: T1, 5-hydroxytryptamine receptor 1A (Rattus norvegicus); experiment: Effect on 5-hydroxytryptamine 1A receptor mediated inhibition of VIP-stimulated cAMP production at dose of 10 uM; format: functional; conditions: values are per cent of control; summary of the method: as §1
[4] = target: T1, 5-hydroxytryptamine receptor 1A (Rattus norvegicus); experiment: Effect on 5-hydroxytryptamine 1A receptor mediated inhibition of VIP-stimulated cAMP production at dose of 1 uM; format: functional; conditions: values are per cent of control; summary of the method: as §1
[5] = target: T1, 5-hydroxytryptamine receptor 1A (Rattus norvegicus); experiment: Effect on 5-hydroxytryptamine 1A receptor mediated inhibition of VIP-stimulated cAMP production at dose of 1 uM+ 10 uM 5-HT.; format: functional; conditions: values are per cent of control; summary of the method: as §1
[6] = target: T2, 5-hydroxytryptamine receptor 1A (Rattus norvegicus, UniProt P19327); experiment: Binding affinity against rat hippocampal 5-hydroxytryptamine 1A (5-HT1A) receptor determined using [3H]8-OH-DPAT as radioligand; format: tissue-based, Hippocampus
T2 sequence (P19327 whole entry): T1 sequence (whole entry)

[7] = target: T1, 5-hydroxytryptamine receptor 1A (Rattus norvegicus); experiment: Effect on 5-hydroxytryptamine 1A receptor mediated inhibition of VIP-stimulated cAMP production at dose of 50 uM; format: functional; conditions: values are per cent of control
Summary of the method: (§2)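 GH4ZD10 cells expressing rat 5-HT1A receptors, detached with EDTA-supplemented Ca/Mg-free EBSS and resuspended in Ham's F10 with 0.01% ascorbic acid and 0.1 mM IBMX. Preincubated 1 h at 37 °C, then 0.8-1.5×10^6 cells/mL incubated 20 min at 37 °C with VIP (39 nM final) plus compounds. Duplicate samples stopped by boiling. cAMP measured in triplicate by protein-binding assay. Results are given as % of the VIP-stimulated response.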

[8] = target: T1, 5-hydroxytryptamine receptor 1A (Rattus norvegicus); experiment: Effect on 5-hydroxytryptamine 1A receptor mediated inhibition of VIP-stimulated cAMP production at dose of 0.05 uM; format: functional; conditions: values are per cent of control; summary of the method: as §2
[9] = target: T1, 5-hydroxytryptamine receptor 1A (Rattus norvegicus); experiment: (§3) Effect on 5-hydroxytryptamine 1A receptor mediated inhibition of VIP-stimulated cAMP production at dose of 1 uM+ 50 uM 5-HT.; format: functional; conditions: values are per cent of control; summary of the method: as §2
[10] = target: T1, 5-hydroxytryptamine receptor 1A (Rattus norvegicus); experiment: Effect on 5-hydroxytryptamine 1A receptor mediated inhibition of VIP-stimulated cAMP production at dose of 30 uM; format: functional; conditions: values are per cent of control; summary of the method: as §1
[11] = target: T1, 5-hydroxytryptamine receptor 1A (Rattus norvegicus); conditions: 0.05 uM
[12] = target: T1, 5-hydroxytryptamine receptor 1A (Rattus norvegicus); experiment: Effect on 5-hydroxytryptamine 1A receptor mediated inhibition of VIP-stimulated cAMP production at dose of 0.01 uM+ 1 uM 5-HT.; format: functional; conditions: values are per cent of control; summary of the method: as §1
[13] = target: T1, 5-hydroxytryptamine receptor 1A (Rattus norvegicus); experiment: Effect on 5-hydroxytryptamine 1A receptor-mediated inhibition of VIP-stimulated cAMP production at dose of 1 uM+ 10 uM 5-HT.; format: functional; conditions: values are per cent of control; summary of the method: as §1
[14] = target: T1, 5-hydroxytryptamine receptor 1A (Rattus norvegicus); conditions: 0.1 uM
[15] = target: T1, 5-hydroxytryptamine receptor 1A (Rattus norvegicus); conditions: 1 uM
[16] = target: T1, 5-hydroxytryptamine receptor 1A (Rattus norvegicus); experiment: Effect on 5-hydroxytryptamine 1A receptor mediated inhibition of VIP-stimulated cAMP production at dose of 1 uM+ 1 uM 5-HT.; format: functional; conditions: values are per cent of control; summary of the method: as §2
[17] = target: T1, 5-hydroxytryptamine receptor 1A (Rattus norvegicus); experiment: as §3; format: functional; conditions: values are per cent of control; summary of the method: as §1; remark: listed apart in the source

Row | Compound | response, % of control [1] | response, % of control [2] [%] | response, % of control [4] [%] | Ki [6] [nM] | other results
1 | O=C1CC2(CCCC2)CC(=O)N1CCCCN1CCN(c2ncccn2)CC1 | 84% | 43 | 75 |  | response, % of control [3]: 73%; response, % of control [5]: 64%
2 | CCCN(CCCCN1C(=O)CC2(CCCC2)CC1=O)[C@@H]1CCc2c(F)ccc(O)c2C1 |  | 68 | 66 | < 0.3 | response, % of control [7]: 68%; response, % of control [8]: 72%
3 | CCCN(CCC)[C@@H]1CCc2c(F)ccc(-c3cccs3)c2C1 [listing 1 of 3 here] |  |  |  | 35 | 
4 | CCCN(CCCCN1C(=O)CC2(CCCC2)CC1=O)[C@@H]1CCc2c(F)ccc(OC)c2C1 |  | 56 | 56 | < 0.3 | response, % of control [7]: 41%; response, % of control [8]: 62%; response, % of control [9]: 40%
5 | CCCN(CCC)[C@@H]1CCc2cccc(-c3ccco3)c2C1 |  |  |  | 9.3 | 
6 | CCCN(CCC)[C@@H]1CCc2cccc(S(=O)(=O)C(F)(F)F)c2C1 |  |  |  | 3.8 | 
7 | CCCN(CCC)[C@@H]1CCc2c(F)ccc(-c3cccs3)c2C1 [listing 2 of 3 here] | 98% | 60 | 93 |  | response, % of control [3]: 79%; response, % of control [5]: 58%; response, % of control [10]: 61%
8 | CCCN(CCC)[C@@H]1CCc2c(F)cccc2C1 [listing 1 of 3 here] |  |  |  | 136 | 
9 | CCCN(CCC)[C@@H]1CCc2c(F)ccc(OS(=O)(=O)C(F)(F)F)c2C1 [listing 1 of 3 here] |  |  |  | 18.5 | 
10 | CCCN(CCCCN1C(=O)CC2(CCCC2)CC1=O)[C@@H]1CCc2c(F)ccc(OS(=O)(=O)C(F)(F)F)c2C1 |  | 68 | 73 | 0.9 | response, % of control [8]: 98%; response, % of control [9]: 51%
11 | CCCN(CCC)[C@H]1CCc2cccc(-c3ccco3)c2C1 |  |  |  | 1.8 | 
12 | CCCN(CCC)[C@H]1CCc2c(F)ccc(C(C)=O)c2C1 [listing 1 of 3 here] | 90% | 57 | 98 |  | response, % of control [3]: 97%
13 | CCCN(CCC)[C@H]1CCc2c(F)ccc(C(C)=O)c2C1 [listing 2 of 3 here] |  |  |  | 13.6 | 
14 | CCCN(CCCCN1C(=O)CC2(CCCC2)CC1=O)[C@H]1CCc2c(F)ccc(OS(=O)(=O)C(F)(F)F)c2C1 |  | 68 | 90 | 177 | response, % of control [7]: 65%; response, % of control [8]: 98%
15 | CCCN(CCCCN1C(=O)CC2(CCCC2)CC1=O)[C@H]1CCc2c(F)ccc(O)c2C1 |  |  | 91 | 18.2 | response, % of control [7]: 82%; response, % of control [8]: 95%; response, % of control [11]: 68%
16 | CCCN(CCC)[C@@H]1CCc2cccc(O)c2C1 | 53% | 43 | 45 |  | response, % of control [3]: 47%
17 | CCCN(CCC)[C@H]1CCc2cccc(-c3cccs3)c2C1 |  |  |  | 5.5 | 
18 | CCCN(CCC)[C@H]1CCc2cccc(S(=O)(=O)C(F)(F)F)c2C1 |  |  |  | 9.5 | 
19 | CCCN(CCC)[C@@H]1CCc2c(F)cccc2C1 [listing 2 of 3 here] | 93% and 98% |  | 85 |  | response, % of control [7]: 78%; response, % of control [12]: 60%; response, % of control [3]: 81%; response, % of control [13]: 58%
20 | CCCN(CCC)[C@@H]1CCc2c(F)ccc(C(C)=O)c2C1 [listing 1 of 3 here] | 99% | 60 |  |  | response, % of control [3]: 61%; response, % of control [9]: 63%; response, % of control [10]: 62%; response, % of control [14]: 95%; response, % of control [15]: 63%

Row | Compound | response, % of control [1] | response, % of control [2] [%] | response, % of control [4] [%] | Ki [6] [nM] | other results
21 | CCCN(CCC)[C@H]1CCc2c(F)ccc(OS(=O)(=O)C(F)(F)F)c2C1 [listing 1 of 2 here] |  |  |  | 490 | 
22 | CCCN(CCC)[C@H]1CCc2cccc(O)c2C1 | 74% | 43 | 61 |  | response, % of control [3]: 62%; response, % of control [16]: 47%
23 | CCCN(CCC)[C@@H]1CCc2c(F)ccc(-c3cccs3)c2C1 [listing 3 of 3 here] |  |  |  | 35 | 
24 | CCCN(CCC)[C@H]1CCc2c(F)ccc(OS(=O)(=O)C(F)(F)F)c2C1 [listing 2 of 2 here] |  |  |  | 490 | 
25 | CCCN(CCC)[C@@H]1CCc2c(F)ccc(OS(=O)(=O)C(F)(F)F)c2C1 [listing 2 of 3 here] |  |  |  | 18.5 | 
26 | CCCN(CCC)[C@H]1CCc2c(F)cccc2C1 [listing 1 of 3 here] | 85% | 61 | 86 |  | response, % of control [7]: 86%; response, % of control [17]: 73%
27 | CCCN(CCC)[C@@H]1CCc2c(F)cccc2C1 [listing 3 of 3 here] |  |  |  | 136 | 
28 | CCCN(CCC)[C@@H]1CCc2c(F)ccc(C(C)=O)c2C1 [listing 2 of 3 here] |  |  |  | 6.9 | 
29 | CCCN(CCC)[C@H]1CCc2c(F)cccc2C1 [listing 2 of 3 here] |  |  |  | 250 | 
30 | CCCN(CCC)[C@@H]1CCc2cccc(-c3cccs3)c2C1 |  |  |  | 8.4 | 
31 | CCCN(CCC)[C@H]1CCc2c(F)ccc(C(C)=O)c2C1 [listing 3 of 3 here] |  |  |  | 13.6 | 
32 | CCCN(CCC)[C@H]1CCc2c(F)ccc(-c3cccs3)c2C1 [listing 1 of 3 here] |  |  |  | 32.7 | 
33 | CCCN(CCCCN1C(=O)CC2(CCCC2)CC1=O)[C@@H]1CCc2c(F)ccc(C(C)=O)c2C1 |  | 61 | 59 | < 0.3 | response, % of control [7]: 48%; response, % of control [8]: 50%; response, % of control [9]: 55%
34 | CCCN(CCC)[C@H]1CCc2c(F)ccc(-c3cccs3)c2C1 [listing 2 of 3 here] |  |  |  | 32.7 | 
35 | CCCN(CCC)[C@H]1CCc2c(F)ccc(-c3ccco3)c2C1 | 100% | 56 | 98 |  | response, % of control [3]: 98%
36 | CCCN(CCC)[C@@H]1CCc2c(F)ccc(O)c2C1 | 86% | 57 | 78 |  | response, % of control [3]: 61%
37 | CCCN(CCC)[C@@H]1CCc2c(F)ccc(OS(=O)(=O)C(F)(F)F)c2C1 [listing 3 of 3 here] | 98% | 60 | 91 |  | response, % of control [3]: 61%; response, % of control [5]: 52%; response, % of control [10]: 48%
38 | CCCN(CCC)[C@H]1CCc2c(F)cccc2C1 [listing 3 of 3 here] |  |  |  | 250 | 
39 | CCCN(CCC)[C@H]1CCc2c(F)ccc(-c3cccs3)c2C1 [listing 3 of 3 here] | 99% | 57 | 96 |  | response, % of control [3]: 88%
40 | CCCN(CCC)[C@@H]1CCc2c(F)ccc(C(C)=O)c2C1 [listing 3 of 3 here] |  |  |  | 6.9 | 
